Bioassay records (PubChem)
Sampled rows, rich in hits. Any-hit rate of the full collection: about 1.8%.
CRFBP-R2 block = antagonists of CRF-binding protein/CRF-R2 receptor complex; 350,000 tested, 0.59% active; HEK293 CRF-R2/CRF-BP, CRF-induced calcium fluorescence; inhibition, % at 11.8 µM; AID 588475;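 active = inhibition of the ligand-induced calcium signal above about 50% at the single tested concentration, limit read from the data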
UPR XBP1 act = adaptive UPR (XBP1) activation | CHO-XBP1 luciferase reporter, IRE1-XBP1 UPR activation, luminescence; percent of tunicamycin response, DMSO as zero | AID 463104 | 330,000 tested, 0.33% active | activation, % at 20 µM;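 active = versus positive control, 20 µM dose yields 30% or more activation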;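 note: 100% = tunicamycin at 10 µg/mL and 0% = DMSO only wells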
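Material: CHO cell line with stable XBP1 luciferase reporter; buffer or medium: F12 medium containing 10% fetal bovine serum; compound: single point, 20 µM final compound, 1% DMSO; incubation: 6 h treatment, 37 °C; measured by: glow luminescence from Steady-Glo reagent; evaluation: activation, % of tunicamycin; control set: tunicamycin high, DMSO low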
Jurkat NFkB inh = lowers PMA/ionomycin-induced NF-kB signal in Jurkat cells | PMA/ionomycin-induced NF-kB luciferase reporter, luminescence | inhibition, % at 4 µM | 330,000 tested, 0.53% active | AID 435003; in the data active = inhibition above about 50%
UPR CHOP act = apoptotic UPR (CHOP) activation; CHO-CHOP luciferase reporter, luminescence; percent of tunicamycin response over DMSO baseline; activation, % at 10 µM; 330,000 tested, 0.34% active;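 active = at 10 µM dose, activation of 40% or more, normalized to positive control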;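 note: 100% = tunicamycin at 10 µg/mL and 0% = DMSO alone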
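Assay system: CHO-CHOP cells, stable luciferase reporter of PERK-eIF2a-CHOP signalling / Buffer or medium: F12 plus 10% serum / Compound dosing: one dose, 10 µM in 0.5% DMSO / Times: 6 h compound treatment, 37 °C / Technique: luciferase luminescence / Read-out: % reporter activation, DMSO baseline versus tunicamycin full activation / Benchmarks: tunicamycin and DMSO controls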
697 NFkB inh = lowers PMA/ionomycin-induced NF-kB signal in 697 B cells | 697 B-cell NF-kB luciferase reporter, 16 h | 330,000 tested, 0.33% active | inhibition, % at 4 µM | AID 435022; in the data active = inhibition above about 35%
XBP1 UPR conf = confirmation of adaptive unfolded protein response (XBP1) activators. CHO-XBP1 IRE1-XBP1 luciferase reporter, luminescence. 1,000 tested, 63% active. shares compounds with UPR XBP1 act. AID 485299. activation, % at 20 µM;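 active = reporter signal at least 30% of the positive control's activation in two or more of four replicate wells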;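 note: plate controls were DMSO negative control for no effect and tunicamycin 10 µg/mL positive control for full effect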
* = called active by the depositor; nt = no result given.

SMILES	CRFBP-R2 block	UPR XBP1 act	Jurkat NFkB inh	UPR CHOP act	697 NFkB inh	XBP1 UPR conf
COc1ccc2cc3cc(C(=O)Nc4ccccc4N4CCN(C)CC4)oc3nc2c1	-10	40*	22	3	-43	13
CC1CCN(C(=O)CN(c2ccc3c(c2)OCCO3)S(=O)(=O)c2ccccc2)CC1	-16	4	-16	2	6	nt
COc1ccc(C(=O)/C=C/c2ccc(O)cc2)c(O)c1C/C=C(\C)CCC=C(C)C	1	83*	11	11	-7	31*
Cc1cc(C(=O)Nc2cnc3ccccc3c2)ccc1[N+](=O)[O-]	-16	4	-116	2	-40	nt
COc1ccc(Nc2nc(N)c([N+](=O)[O-])c(NC3CCCCC3)n2)cc1	-57	53*	-3	1	-1	35*
O=c1cc(CN2CCN(c3ccc(F)cc3)CC2)c2cc3c(cc2o1)CCCC3	-25	100*	-6	35	4	96*
CC1=NN(C(N)=S)C(=O)C1N=Nc1ccc(S(N)(=O)=O)cc1 (centres undefined)	2	-2	2	1	4	nt
O=C(CSCc1ccc(Cl)cc1)Nc1ccc(-c2nnc(-c3ccccc3)o2)cc1	-9	107*	3	28	-25	72*
COc1ccccc1NS(=O)(=O)c1ccc(C)c(C(=O)NCC(c2cccs2)N2CCOCC2)c1 (centres undefined)	15	nt	nt	nt	nt	nt
Cc1cccn2c(=O)c3cc(C(=O)NC4CCCCCC4)sc3nc12	20	355*	-1	2	14	97*
O=C(Nc1ccccc1O)c1cccc(S(=O)(=O)Nc2ccccc2O)c1	18	6	-17	3	-26	nt
COc1ccc2[nH]c3c(c2c1)CCN1C(=O)C(CC(=O)NC/C=C(\C)CCC=C(C)C)C[C@H](C(=O)N2CCOCC2)[C@@]31CCC1CCCC1 (some centres undefined)	-6	47*	nt	8	10	58*
O=C1NC2(CCN(Cc3ccccc3)CC2)Oc2ccccc21	-13	-2	1	-1	-7	nt
O=C(/C=C/c1cccc(C(F)(F)F)c1)NNC(=O)c1ccncc1	-9	0	-18	0	-24	nt
CCOC(=O)c1ccc(-c2ccc(/C=N/NC(=O)CN(c3ccccc3Cl)S(C)(=O)=O)o2)cc1	-3	-1	-41	12	-108	nt
COc1cccc(-c2sc3ccccc3c2-c2ccc(OCCN(C)C)cc2)c1	-16	37*	-2	3	15	54*
COc1ccc(C(=O)/C=C/c2cccs2)c(OC(=O)c2cccc([N+](=O)[O-])c2)c1	27	42*	-16	8	-15	56*
COc1cc(OC)cc(C(=O)Nc2ccccc2-c2nnn(CC(=O)Nc3cc(C)on3)n2)c1	7	327*	-7	2	0	1
COc1ccc2[nH]c3nc(SCc4nnc(-c5ccc(C)cc5)o4)nnc3c2c1	3	71*	16	7	5	190*
O=C(COc1ccc2ccc(=O)oc2c1)Nc1c(Cl)cccc1C(F)(F)F	-11	31*	17	-2	16	-2
CCn1c2ccccc2c2cc(CN3CCN(C(=O)c4ccco4)CC3)ccc21	-3	-6	14	4	-2	nt
CCOc1ccc(S(=O)(=O)N(CC)CC(=O)NC2CC2)cc1	7	1	3	2	15	nt
O=C(CN1CCN(S(=O)(=O)c2ccccc2)CC1)NCCc1ccccc1	-4	-2	4	0	17	nt
CN(C)c1ccc(/C=N/NC(=O)c2nnn(-c3nonc3N)c2CN2CCCCCC2)cc1	7	59*	-4	24	-4	20
c1ccc(C2NCCn3cccc32)cc1 (centres undefined)	-9	49*	-1	3	15	0
SMILES	CRFBP-R2 block	UPR XBP1 act	Jurkat NFkB inh	UPR CHOP act	697 NFkB inh	XBP1 UPR conf
O=S(=O)(NC1CC1)c1ccc(Br)cc1N1CCC[C@H]1CO	10	nt	nt	nt	nt	nt
O=C(NC1CCCCC1)c1cccc2c1C(=O)c1ccc(-c3ccc(OC(F)(F)F)cc3)cc1S2(=O)=O	-2	75*	-36	28	18	67*
O=C(/C=C/c1ccc2c(c1)S(=O)(=O)N(Cc1ccccc1)[C@H]2CC(=O)N1CCOCC1)N1CCOCC1	-8	-4	-2	-1	16	nt
O=C(NCC1CCCO1)c1nn2c(C(F)(F)F)cc(-c3cc(Br)cs3)nc2c1Br (centres undefined)	-36	42*	-6	6	4	40*
CCCn1c2ccccc2c2cnn(CC(=O)NC3CCCCC3)c(=O)c21	-4	-1	5	1	-1	nt
COC(=O)C(Cc1c[nH]c2ccccc12)NC(=O)C1CC1 (centres undefined)	-4	6	-6	-1	1	nt
CC(=O)Nc1ccc(S(=O)(=O)N2CCN(c3ccccn3)CC2)cc1	-14	-3	17	-1	12	nt
Cn1nnnc1Sc1ncnc2scc(-c3ccc(Br)cc3)c12	12	100*	6	18	-79	141*
CC1(C)Cc2c(c(N3CCOCC3)nc3sc4c(NCc5ccccc5)nnnc4c23)CS1	-1	137*	1	8	27	14
COc1cc(/C=C(\C#N)c2nc3ccccc3[nH]2)cc(Br)c1OCc1ccc(F)cc1	-10	110*	7	1	7	128*
CN(C)CCCNC(=O)c1ccc(-c2nc(-c3ccc(Cl)cc3)cs2)cc1	38	82*	-4	9	-164	159*
CC(=O)Nc1ccc(NC(=O)C(C)OC(=O)/C=C/c2cn(-c3ccccc3)nc2-c2cccnc2)cc1 (centres undefined)	18	36*	-8	2	5	17
CC(C)N(C(=O)[C@H]1C[C@H](CC(=O)NCc2cccc(C(F)(F)F)c2)C(=O)N2CCc3c([nH]c4ccc(Cl)cc34)[C@]12C)C(C)C	4	55*	nt	9	32	70*
Cc1ccc(S(=O)(=O)Nc2cccc(-n3cnnn3)c2)cc1C	-1	-6	14	-1	6	nt
O=C1c2ccccc2C(=O)N1CCCOCc1c[nH]c(=O)[nH]c1=O	16	32*	6	-1	11	0
CCCCc1nc(SCC(=O)Nc2cccc(Cl)c2)n[nH]1	-16	-3	-6	2	-9	nt
